Experimental data reported in ChEMBL document CHEMBL1144509, “Identification of some novel AHAS inhibitors via molecular docking and virtual screening approach” (Bioorg Med Chem, 2007).
One block for each molecule: values may come before it. Peptide text beside a SMILES is read from it.

Columns and labels:
[1] = system: Brassica rapa subsp. oleifera; assay: Herbicidal activity against Brassica campestris L assessed as inhibition of rape root growth at 10 ug/ml; type: functional
Outline: (§1)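 Rape seeds pre-soaked 4 h in distilled water, then set on filter paper in 6-cm dishes wetted with 2 ml test solution, usually 10 seeds per plate, duplicate plates. Germination in the dark for 72 h at 28 (±1) °C. Mean length of 10 roots measured. Percent inhibition calculated against distilled-water controls.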

[2] = system: Brassica rapa subsp. oleifera; assay: Herbicidal activity against Brassica campestris L assessed as inhibition of rape root growth at 100 ug/ml; type: functional; outline: as §1
[3] = Inhibition of Arabidopsis thaliana AHAS
Outline: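 Purified recombinant plant AHAS. Colorimetric assay in 50 mM potassium phosphate pH 7.0 with 50 mM pyruvate, 1 mM thiamine diphosphate, 10 mM MgCl2 and 10 µM FAD, compounds given as emulsions, 30 min at 37 °C. Stopped with 10% H2SO4, then 60 °C for 15 min to convert acetolactate to acetoin. Acetoin developed with 0.5% creatine and 5% α-naphthol for 15 min at 60 °C, read at A525.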

SMILES: O=C(O)Cc1cccc(CC(=O)O)c1
inhibition at 10 µg/mL [1]: 0%
inhibition at 100 µg/mL [2]: 2.6%

SMILES: O=C(NC(Cc1c[nH]cn1)C(=O)O)OCc1ccccc1 (stereo unspecified)
inhibition at 10 µg/mL [1]: 0%
inhibition at 100 µg/mL [2]: 0%

SMILES: O=C(O)CC(NC(=O)OCc1ccccc1)C(=O)O (stereo unspecified)
inhibition at 10 µg/mL [1]: 0%
inhibition at 100 µg/mL [2]: 0%

Ki [3]: 15.2 µM
SMILES: O=C(O)c1ccc(SSc2ccc(C(=O)O)cn2)nc1
inhibition at 10 µg/mL [1]: 6%
inhibition at 100 µg/mL [2]: 12.1%

SMILES: O=C(O)c1cccc(F)c1C(=O)O
inhibition at 10 µg/mL [1]: 0%
inhibition at 100 µg/mL [2]: 0%

SMILES: NC(=O)CCC(NC(=O)OCc1ccccc1)C(=O)O (stereo unspecified)
inhibition at 10 µg/mL [1]: 0%
inhibition at 100 µg/mL [2]: 6.3%

SMILES: NC(=O)CCC(NC(=O)OCC1c2ccccc2-c2ccccc21)C(=O)O (stereo unspecified)
inhibition at 10 µg/mL [1]: 0%
inhibition at 100 µg/mL [2]: 13.9%

SMILES: CC(O)C(NC(=O)OCC1c2ccccc2-c2ccccc21)C(=O)O (stereo unspecified)
inhibition at 10 µg/mL [1]: 0%
inhibition at 100 µg/mL [2]: 25.7%

SMILES: O=C(O)c1cc(-c2cc(C(=O)O)c3ccccc3n2)nc2ccccc12
inhibition at 10 µg/mL [1]: 0%
inhibition at 100 µg/mL [2]: 1.4%

SMILES: CC(NC(=O)OCC1c2ccccc2-c2ccccc21)C(=O)O (stereo unspecified)
inhibition at 10 µg/mL [1]: 0%
inhibition at 100 µg/mL [2]: 12.9%

SMILES: O=C(O)C(Cc1ccc(O)cc1)NSc1ccccc1[N+](=O)[O-] (stereo unspecified)
inhibition at 10 µg/mL [1]: 0%
inhibition at 100 µg/mL [2]: 0%

Ki [3]: 90.7 µM
SMILES: O=C(O)C(Cc1c[nH]c2ccccc12)NSc1ccccc1[N+](=O)[O-] (stereo unspecified)
inhibition at 10 µg/mL [1]: 60.5%
inhibition at 100 µg/mL [2]: 74.8%

SMILES: N[C@@H](Cc1ccc(O)cc1)C(=O)N[C@@H](Cc1ccccc1)C(=O)O (H-Tyr-Phe-OH)
inhibition at 10 µg/mL [1]: 0%
inhibition at 100 µg/mL [2]: 0%

Ki [3]: 42.1 µM
SMILES: O=C1/C(=C2\Nc3ccc(S(=O)(=O)O)cc3C2=O)Nc2ccc(S(=O)(=O)O)cc21 [INDIGOTINDISULFONATE]
inhibition at 10 µg/mL [1]: 0%
inhibition at 100 µg/mL [2]: 0%
